From ChEMBL document CHEMBL1152927, “Diterpene glycosides from the seeds of Pharbitis nil” (J Nat Prod, 2009) come the findings set out here.

Format in all cases: functional, cell-based
Experiment [1] deals with A549. The experiment is described as follows: Cytotoxicity against human A549 cells by SRB assay. An outline of the steps: (§1)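 Sulforhodamine B (SRB) assay against cultured human cancer cell lines, run at the Korea Research Institute of Chemical Technology. Cytotoxicity is reported as IC50 in µM.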
For orientation: Sulforhodamine B stains cellular protein and so reports cell mass.

Experiment [2] has as its system SK-OV-3. The experiment is described as follows: Cytotoxicity against human SKOV3 cells by SRB assay. In short, it runs like this:
as §1

Experiment [3] deals with SK-MEL-2. The experiment is described as follows: Cytotoxicity against human SK-MEL-2 cells by SRB assay. In short, it runs like this: as §1
Experiment [4] has as its system HCT-15. The experiment is described as follows: Cytotoxicity against human HCT15 cells by SRB assay. An outline of the steps: as §1

Usually IC50 stands for the concentration needed to halve the response being measured. High values mean lower potency, low ones higher potency. For `C=C1C[C@]23C[C@@H]1CC[C@H]2[C@]1(C)CCC[C@@](C)(C(=O)O[C@@H]2O[C@H](CO)[C@@H](O)[C@H](O)[C@H]2O)[C@H]1C[C@H]3O` [PHARBOSIDE B], the IC50 in experiment [1], in experiment [2], in experiment [3] and in experiment [4] was over 30 µM in each case.
For `C[C@@]12CCC[C@@](C)(C(=O)O)[C@H]1[C@H](O)[C@H](O)[C@@]13C[C@H](CC[C@@H]21)[C@](O)(CO[C@@H]1O[C@H](CO)[C@@H](O)[C@H](O)[C@H]1O)C3` [PHARBOSIDE E], the IC50 was found to be 23.6 µM in experiment [1], 13.8 µM in experiment [2], 15.2 µM in experiment [3] and 22.1 µM in experiment [4].
As for `COc1cccc2c1C(=O)c1c(O)c3c(c(O)c1C2=O)C[C@@](O)(C(=O)CO)C[C@@H]3O[C@H]1C[C@H](N)[C@H](O)[C@H](C)O1` [DOXORUBICIN], the IC50 was found to be 0.056 µM in experiment [2], 0.117 µM in experiment [3] and 0.164 µM in experiment [4].
In the case of `C=C1C[C@]23C[C@@H]1CC[C@H]2[C@]1(C)CCC[C@@](C)(C(=O)O[C@@H]2O[C@H](CO)[C@@H](O)[C@H](O)[C@H]2O)C1[C@@H]3C=O` (stereo partly drawn) [PHARBOSIDE G], the IC50 in experiment [1], in experiment [2], in experiment [3] and in experiment [4] was over 30 µM each time.
As for `C[C@@]12CCC[C@@](C)(C(=O)O)[C@H]1[C@H](O)[C@H](O)[C@@]13C[C@H](CC[C@@H]21)[C@](CO)(O[C@@H]1O[C@H](CO)[C@@H](O)[C@H](O)[C@H]1O)C3` [PHARBOSIDE F], the IC50 in experiment [1], in experiment [2], in experiment [3] and in experiment [4] was over 30 µM in each case.
As to `C[C@]12CCC[C@@]3(C)C(=O)O[C@@H]([C@H](O)[C@@]45C[C@H](CC[C@@H]14)[C@](O)(CO)C5)[C@@H]23`, the IC50 in experiment [1], in experiment [2], in experiment [3] and in experiment [4] was over 30 µM throughout.
`C[C@@]12CCC[C@@](C)(C(=O)O)[C@H]1[C@H](O)[C@H](O)[C@@]13C[C@H](CC[C@@H]21)[C@](O)(CO)C3`: the IC50 in experiment [1], in experiment [2], in experiment [3] and in experiment [4] was over 30 µM each time.
For `COC(=O)[C@]1(C)CCC[C@@]2(C)[C@@H]3CC[C@H]4C[C@]3(C[C@@]4(CO)O[C@@H]3O[C@H](CO)[C@@H](O)[C@H](O)[C@H]3O)[C@@H](O)[C@@H](O)[C@@H]21` [PHARBOSIDE C], the IC50 in experiment [1], in experiment [2], in experiment [3] and in experiment [4] was over 30 µM throughout.
`C=C1C[C@]23C[C@@H]1CC[C@H]2[C@]1(C)CCC[C@@](C)(C(=O)O[C@@H]2O[C@H](CO)[C@@H](O)[C@H](O)[C@H]2O)[C@H]1C[C@@H]3O` [PHARBOSIDE A]: the IC50 in experiment [1], in experiment [2], in experiment [3] and in experiment [4] was over 30 µM throughout.
In the case of `C[C@@]12CCC[C@@](C)(C(=O)O[C@@H]3O[C@H](CO)[C@@H](O)[C@H](O)[C@H]3O)[C@H]1[C@H](O)[C@H](O)[C@@]13C[C@H](CC[C@@H]21)[C@](O)(CO)C3` [PHARBOSIDE D], the IC50 in experiment [1] was found to be 25.2 µM; in experiment [2], 28.7 µM; in experiment [3], 14.3 µM; in experiment [4], 17.2 µM.
For the compound `C[C@@]12CCC[C@@](C)(C(=O)O)[C@H]1[C@H](O)[C@H](O)[C@@]13C[C@H](CC[C@@H]21)[C@@](O)(CO)C3`, the IC50 in experiment [1], in experiment [2], in experiment [3] and in experiment [4] was over 30 µM in each case.
